This is an account of results in BindingDB's records for doi:10.1016/j.bmcl.2010.04.101 (Indian Institute of Technology, 2010).

The target in this experiment is T1, Membrane-bound transcription factor site-1 protease (Homo sapiens, UniProt Q14703).
T1 sequence (Q14703 whole entry): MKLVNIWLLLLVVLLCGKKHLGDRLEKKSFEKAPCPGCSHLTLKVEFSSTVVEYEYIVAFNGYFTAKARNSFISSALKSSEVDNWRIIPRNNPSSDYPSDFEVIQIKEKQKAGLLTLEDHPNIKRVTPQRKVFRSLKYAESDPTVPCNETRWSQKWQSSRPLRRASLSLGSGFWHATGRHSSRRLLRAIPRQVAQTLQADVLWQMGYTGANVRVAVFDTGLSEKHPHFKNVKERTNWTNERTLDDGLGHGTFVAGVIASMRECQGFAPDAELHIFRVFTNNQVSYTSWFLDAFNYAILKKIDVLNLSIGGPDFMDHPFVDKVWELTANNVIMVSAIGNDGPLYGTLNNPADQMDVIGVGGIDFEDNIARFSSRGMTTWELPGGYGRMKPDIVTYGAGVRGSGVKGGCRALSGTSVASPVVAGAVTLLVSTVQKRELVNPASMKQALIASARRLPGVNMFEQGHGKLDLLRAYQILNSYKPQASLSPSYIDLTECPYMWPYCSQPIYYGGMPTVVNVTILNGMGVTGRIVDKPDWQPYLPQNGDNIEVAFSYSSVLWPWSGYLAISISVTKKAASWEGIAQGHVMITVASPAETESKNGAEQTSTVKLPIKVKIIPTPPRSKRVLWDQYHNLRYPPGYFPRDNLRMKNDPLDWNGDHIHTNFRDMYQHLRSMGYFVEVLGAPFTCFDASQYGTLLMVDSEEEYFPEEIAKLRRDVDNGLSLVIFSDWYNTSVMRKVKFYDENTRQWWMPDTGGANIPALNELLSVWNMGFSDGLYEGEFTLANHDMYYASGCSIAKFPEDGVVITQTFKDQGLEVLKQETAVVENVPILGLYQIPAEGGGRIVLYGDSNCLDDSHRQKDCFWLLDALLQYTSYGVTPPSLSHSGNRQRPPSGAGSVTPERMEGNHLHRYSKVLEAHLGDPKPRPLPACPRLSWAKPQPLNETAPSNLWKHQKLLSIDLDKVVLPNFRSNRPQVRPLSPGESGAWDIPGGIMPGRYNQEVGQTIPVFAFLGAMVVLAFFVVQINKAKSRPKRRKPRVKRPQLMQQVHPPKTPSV
The experiment is described as follows: Inhibition of human recombinant soluble Kexin isozyme 1. The gist of the method: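 Recombinant soluble human SKI-1 (activity normalized to 10 pmol Abz-peptide released per µL per h, 37 °C). Only the E-form was tested, at varying concentrations, with quenched fluorogenic Abz-Q-GPC251–263-Tyx substrate in Tris/Mes/2 mM CaCl2 buffer at 37 °C. RFU (ex 320/em 420 nm) were read from 0–6 h and converted to cleavage rates. Ki came from Dixon plots at 0.1, 0.05 and 0.025 mM substrate.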
By Ki is commonly meant a measure of affinity in units of concentration, obtained from inhibition or displacement. Take `O=C(O)CNC(=O)COc1ccccc1/N=N/c1ccccc1OCC(=O)NCC(=O)O`: the Ki is 265 µM. The value for `O=C(COc1ccccc1/N=N/c1ccccc1OCC(=O)N[C@@H](Cc1ccccc1)C(=O)N[C@@H](Cc1ccccc1)C(=O)O)N[C@@H](Cc1ccccc1)C(=O)N[C@@H](Cc1ccccc1)C(=O)O` was 140 µM.

Take `O=C(COc1ccccc1/N=N/c1ccccc1OCC(=O)N[C@@H](Cc1ccccc1)C(=O)O)N[C@@H](Cc1ccccc1)C(=O)O`: the inhibition constant Ki was 225 µM. Turning to `CC(C)[C@H](NC(=O)COc1ccccc1/N=N/c1ccccc1OCC(=O)N[C@H](C(=O)OCc1ccccc1)C(C)C)C(=O)OCc1ccccc1`, the Ki was 125 µM. The value for `O=C(COc1ccccc1/N=N/c1ccccc1OCC(=O)N[C@@H](Cc1ccccc1)C(=O)OCc1ccccc1)N[C@@H](Cc1ccccc1)C(=O)OCc1ccccc1` was 11.8 µM; that for `CC(C)[C@H](NC(=O)COc1ccccc1/N=N/c1ccccc1OCC(=O)N[C@H](C(=O)O)C(C)C)C(=O)O` was 75 µM.
